Data reported in the array DNA melting data of Ke et al. (doi:10.1101/2024.01.08.574731).

Assays:
[1] = folding enthalpy; higher = less favourable; fluorescence melt of hairpins on a sequencing array, two-state fit; conditions: sodium 0.088 M
In short: (§1)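 With Cy3 and quencher oligos annealed, library hairpins on a sequenced MiSeq flow cell were imaged for Cy3 fluorescence in 50 mM Na-HEPES pH 8.0, 25 mM NaCl, in 2.5 °C steps up to 60 °C. Melting temperature and folding enthalpy were derived from bootstrapped two-state fits of signals normalised to pre-quench Cy3 and to control constructs. Four replicates were combined by inverse variance, with fitted temperatures raised by 9.35 °C to match UV melts.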

[2] = melting temperature; fluorescence melt of hairpins on a sequencing array, two-state fit, raised by 9.35 °C to match UV melts; conditions: sodium 0.088 M
In short: as §1

| Sequence | folding enthalpy [1] [kcal/mol] | Tm [2] [°C] |
| --- | --- | --- |
| GACGACGAAAGTCCGTC ((((((....))).))) | -29.9 | 53.4 |
| GACGACGAAAGTCCTGTC ((((((....)))..))) | -16.4 | 31.4 |
| GACGACGAAAGTCGAGTC ((((((....)))..))) | -10.5 | 39.7 |
| GACGACGAAAGTCGGTC ((((((....))).))) | -12.2 | 60.3 |
| GACGACGAAAGTCTGTC ((((((....))).))) | -24.4 | 51.4 |
| GACGACGGAAACGCCGTC ((((.((....)).)))) | -31.4 | 56.4 |
| GACGACGGAAACGTCATC ((.((((....)))).)) | -15.7 | 38.8 |
| GACGAGACGAAAGTCGTC (((..(((....)))))) | -13.8 | 49 |
| GACGAGCCGAAAGGCGTC (((..(((....)))))) | -8.53 | 42.3 |
| GACGAGCGAAAGCTGGTC (((.(((....))).))) | -31.2 | 54.8 |
| GACGAGCGAAAGCTTGTC (((.(((....))).))) | -36.8 | 61.2 |
| GACGAGGAAACTCGTC ((((((....)))))) | -41.1 | 61.2 |
| GACGATGGAAACACCGTC ((((.((....)).)))) | -29.6 | 45.4 |
| GACGATGGAAACATCGCC (.(((((....))))).) | -17.9 | 47.3 |
| GACGCACGAAAGTGAGTC (((.(((....))).))) | -40 | 60 |
| GACGCACGAAAGTGGGTC (((.(((....))).))) | -35.3 | 63.9 |
| GACGCACGAAAGTGGTC (((.(((....)))))) | -16.9 | 51.7 |
| GACGCCCGAAAGGGGTC (((.(((....)))))) | -17.1 | 55.6 |
| GACGCCCGAAAGGGTGTC (((.(((....))).))) | -35.5 | 69.3 |
| GACGCCGAAAGGCAGGTC ((((((....)))..))) | -16.2 | 52.1 |
| GACGCCGAAAGGCAGTC ((((((....))).))) | -18.2 | 63.7 |
| GACGCCGAAAGGCGGTC ((((((....))).))) | -9.77 | 64.9 |
| GACGCCGAAAGGCTTGTC ((((((....)))..))) | -13.5 | 41.1 |

| Sequence | folding enthalpy [1] [kcal/mol] | Tm [2] [°C] |
| --- | --- | --- |
| GACGCCGGAAACGGCATC ((.((((....)))).)) | -11.4 | 43.4 |
| GACGCGGGAAACCGCACC (..((((....))))..) | -8.05 | 32.2 |
| GACGCGGGAAACCGCGCC (.(((((....))))).) | -11.8 | 55 |
| GACGCTGGAAACAACGCC (.((.((....)).)).) | -12.6 | 28.2 |
| GACGGACGAAAGTCGGTC (((.(((....))).))) | -35.2 | 58.1 |
| GACGGAGGAAACTCCACC (..((((....))))..) | -10.4 | 26.4 |
| GACGGAGGAAACTCCGTC (((((((....))))))) | -36.1 | 67.8 |
| GACGGAGGAAACTTCGTC ((((.((....)).)))) | -42.1 | 49.6 |
| GACGGCCGAAAGGCAGTC (((.(((....))).))) | -26.2 | 68.8 |
| GACGGCGAAAGCCAAGTC ((((((....)))..))) | -18.5 | 49 |
| GACGGCGAAAGCCACGTC ((((((....)))..))) | -15.3 | 49.8 |
| GACGGCGAAAGCCATGTC ((((((....)))..))) | -13.3 | 45.2 |
| GACGGCGAAAGCCCGTC ((((((....))).))) | -24.7 | 65.4 |
| GACGGCGAAAGCCGCGTC ((((((....)))..))) | -8.52 | 50.9 |
| GACGGGAAACCGTC (((((....))))) | -29 | 58.6 |
| GACGGGCCGAAAGGCGTC (((..(((....)))))) | -15 | 48.8 |
| GACGGGCGAAAGCCTGTC (((.(((....))).))) | -26.2 | 67.3 |
| GACGGGGGAAACCCCACC (..((((....))))..) | -7.44 | 30.3 |
| GACGGTCCGAAAGGAGTC (((..(((....)))))) | -14.2 | 34.2 |
| GACGGTGGAAACGTCGTC ((((..(....)..)))) | -31.6 | 54.8 |
| GACGTAACGAAAGTTGTC (((..(((....)))))) | -25 | 37.5 |
| GACGTAGGAAACTACATC ((.((((....)))).)) | -13.1 | 28.4 |
| GACGTAGGAAACTACGCC (.(((((....))))).) | -16.6 | 43.6 |

| Sequence | folding enthalpy [1] [kcal/mol] | Tm [2] [°C] |
| --- | --- | --- |
| GACGTCCGAAAGGAAGTC (((.(((....))).))) | -34.7 | 54.7 |
| GACGTCCGAAAGGATGTC (((.(((....))).))) | -42.9 | 60.1 |
| GACGTCGGAAACAACGTC (((((.(....).))))) | -30.5 | 45.2 |
| GACGTGCGAAAGCAGTC (((.(((....)))))) | -21.6 | 54.9 |
| GACGTTACGAAAGTAGTC (((..(((....)))))) | -27.2 | 44.2 |
| GACGTTCCGAAAGGAGTC (((..(((....)))))) | -17 | 36.6 |
| GACGTTGGAAACAACGCC (.(((((....))))).) | -12.4 | 48.8 |
| GACTAAACGAAAGTTGTC (((..(((....)))))) | -19.6 | 34.9 |
| GACTAAGGAAACCTAGTC (((((.(....).))))) | -25.7 | 35.6 |
| GACTACCGAAAGGTTGTC (((.(((....))).))) | -31.3 | 53.1 |
| GACTACGAAAGTAAGTC ((((((....))).))) | -29.4 | 47.1 |
| GACTACGAAAGTACGTC ((((((....))).))) | -25.7 | 43.3 |
| GACTACGAAAGTAGAGTC ((((((....)))..))) | -13.7 | 34.7 |
| GACTACGAAAGTAGGGTC ((((((....)))..))) | -16.5 | 46.7 |
| GACTACGAAAGTAGTGTC ((((((....)))..))) | -15.4 | 50.4 |
| GACTACGCGAAAGCGGTC (((..(((....)))))) | -15.1 | 38 |
| GACTACGGAAACGCAGTC ((((.((....)).)))) | -28.3 | 42.1 |
| GACTAGAAATAGTC (((((....))))) | -15.7 | 37.6 |
| GACTAGCGAAAGCTTGTC (((.(((....))).))) | -31.3 | 54.7 |
| GACTAGGGAAACCTAGCC (.(((((....))))).) | -19.7 | 38.4 |
| GACTATACGAAAGTAGTC (((..(((....)))))) | -24.4 | 34.1 |
| GACTATGGAAACACAGTC ((((.((....)).)))) | -19.1 | 33 |
| GACTCAGGAAACTGAGTC (((((((....))))))) | -46 | 60.8 |

| Sequence | folding enthalpy [1] [kcal/mol] | Tm [2] [°C] |
| --- | --- | --- |
| GACTCCGAAAGGAAGTC ((((((....))).))) | -28.8 | 52.4 |
| GACTCCGAAAGGACCGTC ((((((....)))..))) | -13.8 | 29.7 |
| GACTCCGAAAGGAGGTC ((((((....))).))) | -13.5 | 56.2 |
| GACTCCGAAAGGATGGTC ((((((....)))..))) | -21.7 | 39.4 |
| GACTCCGAAAGGATTGTC ((((((....)))..))) | -16.3 | 36.8 |
| GACTCGCGAAAGCGGTC (((.(((....)))))) | -14.3 | 51.8 |
| GACTCGGGAAACTGAGTC (((((.(....).))))) | -37.2 | 52.7 |
| GACTGAGGAAACTCAGTC (((((((....))))))) | -34.8 | 61.5 |
| GACTGAGGAAACTTGGTC (((..((....))..))) | -15.7 | 32.7 |
| GACTGCCCGAAAGGGGTC (((..(((....)))))) | -9.57 | 35.6 |
| GACTGCGAAAGCAAAGTC ((((((....)))..))) | -21.7 | 47 |
| GACTGCGAAAGCAATGTC ((((((....)))..))) | -14.9 | 44.3 |
| GACTGCGAAAGCAGAGTC ((((((....)))..))) | -11.8 | 45.1 |
| GACTGCGAAAGCAGCGTC ((((((....)))..))) | -10.3 | 50.7 |
| GACTGCGAAAGCATAGTC ((((((....)))..))) | -19.4 | 46.9 |
| GACTGCGAAAGCATCGTC ((((((....)))..))) | -12.2 | 47.1 |
| GACTGCGAAAGCATGGTC ((((((....)))..))) | -14.9 | 42.7 |
| GACTGCGCGAAAGCGGTC (((..(((....)))))) | -11.3 | 48 |
| GACTGGAAACAGTC (((((....))))) | -35.1 | 51.7 |
| GACTGGCCGAAAGGCGTC (((..(((....)))))) | -11.8 | 50.8 |
| GACTGGCGAAAGCCTGTC (((.(((....))).))) | -21.6 | 68.9 |
| GACTGTGCGAAAGCAGTC (((..(((....)))))) | -18 | 45.1 |
